# Experimental data gathered from unrelated publications.
# Read-out: enzyme activity
# Action: inhibitor
# CHEK2: Serine/threonine-protein kinase Chk2 (CHEK2, Homo sapiens, UniProt O96017)
Structure (SMILES),target,test,setting,remaining activity
Cn1c(=O)n(-c2ccc(C(C)(C)C#N)cc2)c2c3cc(-c4cnc5ccccc5c4)ccc3ncc21,CHEK2,,10 µM,80%
COc1cc(Cl)c(C(=O)N[C@@H](CN[C@H]2CC[C@@H](N)CC2)Cc2ccc(C#N)cc2)cc1-c1ccc(CN[C@H](C)c2ccc(C)cc2)o1,CHEK2,,1 µM,98%
CC(C)(C)c1nc(-c2cccc(NS(=O)(=O)c3c(F)cccc3F)c2F)c(-c2ccnc(N)n2)s1,CHEK2,radiometric,1 µM,103%
CC(C)(C)C(=O)c1sc(NC2CCCCC2)nc1N,CHEK2,,10 µM,53%
Cc1cnc(NC2CCOCC2)nc1-n1cnc(C(=O)NC(CN)c2cc(F)cc(Cl)c2)c1 (stereo not drawn),CHEK2,radiometric,1 µM,75%
O=C(Nc1cnn(-c2csc(C(=O)NC3COC3)c2)c1)Nc1c(F)cccc1Cl,CHEK2,,5 µM,91.5%
COc1cc(Nc2cnc(C#N)c(O[C@H](C)CN(C)C)n2)ncc1-c1cnn(C)c1,CHEK2,radiometric,10 µM,31%
CC(C)(O)[C@H]1CC[C@H](Nc2ccc3ncc(-c4cccc(C(F)(F)F)c4)n3n2)CC1,CHEK2,,1 µM,97.4%
CCCOc1ccc(OC)c(F)c1C(=O)c1ccc(C(=O)N[C@@H]2CNC[C@H]2NC(=O)c2ccc3[nH]ncc3c2)cc1,CHEK2,,10 µM,13%
Cc1sc(C(=O)NC2COC2)cc1-n1cc(NC(=O)Nc2c(F)cccc2Cl)cn1,CHEK2,,10 µM,95.2%
Nc1nc(NC2CCCCC2)sc1C(=O)c1ccccc1,CHEK2,,10 µM,61%
Cc1ccc(NC(=O)c2ccc(C)c(C(F)(F)F)c2)cc1C#Cc1nn(C2CCC(O)CC2)c2ncnc(N)c12 (stereo not drawn),"Serine/threonine-protein kinase Chk2 (CHEK2, Homo sapiens, UniProt O96017, R145W)",,10 µM,102%
